A short description of data set [1]: Apparent permeability across apical to basolateral side in human Caco2 cells measured after 1 to 2 hrs by LC-MS/MS analysis. The note with it: Caco-2. A general note: Passage across Caco-2 layers is used to estimate intestinal permeability.
In data set [2] the target is T1, C-type lectin domain family 7 member A (Homo sapiens) (UniProt Q9BXN2).
T1 sequence (whole entry): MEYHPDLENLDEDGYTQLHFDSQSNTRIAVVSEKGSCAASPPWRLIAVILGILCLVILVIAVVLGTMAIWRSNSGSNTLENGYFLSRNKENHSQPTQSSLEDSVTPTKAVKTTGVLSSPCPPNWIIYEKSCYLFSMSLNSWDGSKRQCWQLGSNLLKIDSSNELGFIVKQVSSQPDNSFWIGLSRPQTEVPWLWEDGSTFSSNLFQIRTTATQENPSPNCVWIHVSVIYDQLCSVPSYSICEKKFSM
The data set can be described thus: Agonist activity at human Dectin1b expressed in HEK293 cells assessed as increase in NF-kappaB activation up to 10 uM incubated for 24 hrs by quanti-blue SEAP reporter gene assay. Type of data set: cell-based. The note with it: dose microM <=10, time 24.0 hrs. In outline: (§1)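 HEK293 cells stably expressing individual human TLRs or other innate immune receptors, used as reporter gene assays. Minimum effective concentration defined as the level giving a 3-fold rise over background.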
For orientation: A reporter such as luciferase makes a cellular process visible.

Data set [3] has as its system Hepatitis B virus. Briefly: Antiviral activity against HBV infected in human primary hepatocytes. Type of data set: functional, organism-based. The note with it: Primary hepatocyte.
Data set [4] has as its target Nucleotide-binding oligomerization domain-containing protein 2 (Homo sapiens) (UniProt Q9HC29). Briefly: Agonist activity at human NOD2 expressed in HEK293 cells assessed as increase in NF-kappaB activation up to 10 uM incubated for 24 hrs by quanti-blue SEAP reporter gene assay. Type of data set: cell-based. The note with it: dose microM <=10, time 24.0 hrs. Summed up:
as §1

Data set [5] in a line: Drug metabolism in human hepatocytes assessed as core oxidation. Type of data set: ADME, cell-based, Hepatocyte.
Data set [6] can be described thus: Cmax in Beagle dog at 0.5 mg/kg, po administered via gavage by HPLC-MS analysis. Type of data set: ADME, organism-based, Canis lupus familiaris. More on the design: route oral, dose 0.5 mg/kg. The following applies: in vivo. In outline: (§2)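 Oral dosing in 2% ethanol/40% PEG 300/58% 0.01N HCl: Sprague Dawley rats 5 mg/kg, beagle dogs 0.5 mg/kg, cynomolgus monkeys 3 mg/kg.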

Data set [7] addresses Toll-like receptor 2 (Homo sapiens) (UniProt O60603). The data set can be described thus: Agonist activity at human TLR2 expressed in HEK293 cells assessed as increase in NF-kappaB activation up to 10 uM incubated for 24 hrs by quanti-blue SEAP reporter gene assay. The following applies: dose microM <=10, time 24.0 hrs. Type of data set: cell-based. Summed up:
as §1

Data set [8] deals with Toll-like receptor 4 (Homo sapiens) (UniProt O00206). Briefly: Agonist activity at human TLR4 expressed in HEK293 cells assessed as increase in NF-kappaB activation up to 10 uM incubated for 24 hrs by quanti-blue SEAP reporter gene assay. Type of data set: cell-based. The following applies: dose microM <=10, time 24.0 hrs. In outline: as §1
Sequence of Toll-like receptor 4 (Homo sapiens) (O00206 whole entry, the tested form may be a part): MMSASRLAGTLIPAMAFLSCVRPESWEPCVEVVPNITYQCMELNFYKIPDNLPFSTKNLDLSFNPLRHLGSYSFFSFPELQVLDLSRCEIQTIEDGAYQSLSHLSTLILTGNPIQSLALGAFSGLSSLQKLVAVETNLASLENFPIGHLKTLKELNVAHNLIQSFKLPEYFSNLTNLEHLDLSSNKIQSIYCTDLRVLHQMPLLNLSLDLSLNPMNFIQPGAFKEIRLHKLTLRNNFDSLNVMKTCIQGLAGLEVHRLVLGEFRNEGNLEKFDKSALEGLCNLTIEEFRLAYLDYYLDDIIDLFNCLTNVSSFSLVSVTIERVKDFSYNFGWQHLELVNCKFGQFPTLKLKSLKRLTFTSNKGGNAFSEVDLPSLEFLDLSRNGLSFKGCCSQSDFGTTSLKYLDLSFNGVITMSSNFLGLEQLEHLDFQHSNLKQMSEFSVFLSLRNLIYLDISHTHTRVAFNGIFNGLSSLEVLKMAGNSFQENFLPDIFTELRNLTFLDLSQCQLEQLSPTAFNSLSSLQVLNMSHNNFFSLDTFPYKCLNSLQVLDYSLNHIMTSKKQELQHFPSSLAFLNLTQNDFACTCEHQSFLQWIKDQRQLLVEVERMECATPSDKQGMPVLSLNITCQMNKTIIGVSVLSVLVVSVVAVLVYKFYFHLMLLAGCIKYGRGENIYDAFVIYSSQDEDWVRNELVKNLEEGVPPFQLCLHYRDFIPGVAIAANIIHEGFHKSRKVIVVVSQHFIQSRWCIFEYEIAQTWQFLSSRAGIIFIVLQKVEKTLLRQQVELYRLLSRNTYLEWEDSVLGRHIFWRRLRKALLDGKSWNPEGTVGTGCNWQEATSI
A short description of data set [9]: Clearance in cynomolgus monkey at 0.1 mg/kg, iv administered as 30 mins infusion by HPLC-MS analysis. Type of data set: ADME, organism-based, Macaca fascicularis. The note with it: in vivo. In outline:
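30-min intravenous infusion: Sprague Dawley rats 1 mg/kg, beagle dogs 0.25 mg/kg, cynomolgus monkeys 0.1 mg/kg; n = 3 per species, reported as mean ± SD.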

For data set [10], the target named is T2, Toll-like receptor 7 (Homo sapiens) (UniProt Q9NYK1).
T2 sequence (whole entry): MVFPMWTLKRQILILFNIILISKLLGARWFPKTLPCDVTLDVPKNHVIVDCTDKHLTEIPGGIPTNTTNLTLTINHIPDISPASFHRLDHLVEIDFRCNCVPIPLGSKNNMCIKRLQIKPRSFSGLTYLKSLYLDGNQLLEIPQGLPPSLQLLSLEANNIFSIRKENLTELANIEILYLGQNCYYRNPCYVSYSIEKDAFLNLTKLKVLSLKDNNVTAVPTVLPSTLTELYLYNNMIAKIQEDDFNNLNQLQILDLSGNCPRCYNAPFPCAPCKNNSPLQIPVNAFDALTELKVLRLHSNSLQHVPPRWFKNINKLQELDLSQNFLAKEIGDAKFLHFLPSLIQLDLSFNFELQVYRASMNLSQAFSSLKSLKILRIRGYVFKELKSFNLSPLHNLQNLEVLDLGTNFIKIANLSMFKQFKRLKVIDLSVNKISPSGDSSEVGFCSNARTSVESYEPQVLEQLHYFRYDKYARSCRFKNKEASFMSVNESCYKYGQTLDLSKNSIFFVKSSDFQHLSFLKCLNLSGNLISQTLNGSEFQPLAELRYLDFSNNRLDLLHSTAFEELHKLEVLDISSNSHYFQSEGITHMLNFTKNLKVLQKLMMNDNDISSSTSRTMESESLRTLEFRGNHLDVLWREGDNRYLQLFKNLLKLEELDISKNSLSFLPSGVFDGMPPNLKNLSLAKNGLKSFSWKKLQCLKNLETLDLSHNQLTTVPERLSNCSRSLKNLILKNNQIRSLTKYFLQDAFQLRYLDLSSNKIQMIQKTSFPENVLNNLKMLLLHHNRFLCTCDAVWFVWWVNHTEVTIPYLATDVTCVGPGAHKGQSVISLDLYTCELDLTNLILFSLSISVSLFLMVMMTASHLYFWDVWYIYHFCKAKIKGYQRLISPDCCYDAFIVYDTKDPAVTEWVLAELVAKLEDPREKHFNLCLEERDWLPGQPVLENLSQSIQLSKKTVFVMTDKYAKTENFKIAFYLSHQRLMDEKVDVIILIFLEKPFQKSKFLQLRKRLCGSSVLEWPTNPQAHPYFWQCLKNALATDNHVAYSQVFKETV
The data set can be described thus: Agonist activity at human TLR7 expressed in HEK293 cells assessed as increase in NF-kappaB activation incubated for 24 hrs by quanti-blue SEAP reporter gene assay. Type of data set: cell-based. The note with it: filed as agonist. Summed up: as §1

Data set [11] is described as follows: AUC (infinity) in cynomolgus monkey at 3 mg/kg, po administered via gavage by HPLC-MS analysis. Type of data set: ADME, organism-based, Macaca fascicularis. More on the design: route oral, time infinity, dose 3 mg/kg. The following applies: in vivo. Summed up: as §2

Structures are written as SMILES. Active and inactive are the calls of the source.

Sequence of Nucleotide-binding oligomerization domain-containing protein 2 (Homo sapiens) (Q9HC29 whole entry, the tested form may be a part): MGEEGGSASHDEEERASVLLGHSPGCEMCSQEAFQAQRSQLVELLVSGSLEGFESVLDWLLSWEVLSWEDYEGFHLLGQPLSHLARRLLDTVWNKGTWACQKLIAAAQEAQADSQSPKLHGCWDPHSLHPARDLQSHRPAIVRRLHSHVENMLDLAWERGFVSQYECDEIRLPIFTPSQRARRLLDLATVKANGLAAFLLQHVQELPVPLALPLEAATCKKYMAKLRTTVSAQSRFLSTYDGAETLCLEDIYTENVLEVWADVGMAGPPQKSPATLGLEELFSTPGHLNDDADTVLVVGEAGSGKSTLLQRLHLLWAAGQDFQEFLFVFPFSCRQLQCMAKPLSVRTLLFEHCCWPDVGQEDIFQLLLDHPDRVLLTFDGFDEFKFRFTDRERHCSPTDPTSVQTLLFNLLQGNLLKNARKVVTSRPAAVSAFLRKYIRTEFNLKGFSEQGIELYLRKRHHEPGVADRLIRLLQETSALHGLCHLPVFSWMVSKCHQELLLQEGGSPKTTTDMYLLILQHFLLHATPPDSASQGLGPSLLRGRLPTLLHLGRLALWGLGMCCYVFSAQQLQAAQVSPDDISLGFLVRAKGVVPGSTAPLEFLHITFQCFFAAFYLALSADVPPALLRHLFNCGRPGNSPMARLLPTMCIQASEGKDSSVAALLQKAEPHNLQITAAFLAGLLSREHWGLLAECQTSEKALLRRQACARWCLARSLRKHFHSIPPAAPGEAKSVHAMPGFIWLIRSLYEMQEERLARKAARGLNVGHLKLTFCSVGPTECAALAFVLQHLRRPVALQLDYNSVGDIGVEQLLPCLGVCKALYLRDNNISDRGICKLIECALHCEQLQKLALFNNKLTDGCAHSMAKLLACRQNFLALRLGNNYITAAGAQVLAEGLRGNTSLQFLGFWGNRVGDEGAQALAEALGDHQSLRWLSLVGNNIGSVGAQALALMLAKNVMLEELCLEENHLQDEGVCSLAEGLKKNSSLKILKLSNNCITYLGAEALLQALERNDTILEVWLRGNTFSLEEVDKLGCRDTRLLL
Sequence of Toll-like receptor 2 (Homo sapiens) (O60603 whole entry): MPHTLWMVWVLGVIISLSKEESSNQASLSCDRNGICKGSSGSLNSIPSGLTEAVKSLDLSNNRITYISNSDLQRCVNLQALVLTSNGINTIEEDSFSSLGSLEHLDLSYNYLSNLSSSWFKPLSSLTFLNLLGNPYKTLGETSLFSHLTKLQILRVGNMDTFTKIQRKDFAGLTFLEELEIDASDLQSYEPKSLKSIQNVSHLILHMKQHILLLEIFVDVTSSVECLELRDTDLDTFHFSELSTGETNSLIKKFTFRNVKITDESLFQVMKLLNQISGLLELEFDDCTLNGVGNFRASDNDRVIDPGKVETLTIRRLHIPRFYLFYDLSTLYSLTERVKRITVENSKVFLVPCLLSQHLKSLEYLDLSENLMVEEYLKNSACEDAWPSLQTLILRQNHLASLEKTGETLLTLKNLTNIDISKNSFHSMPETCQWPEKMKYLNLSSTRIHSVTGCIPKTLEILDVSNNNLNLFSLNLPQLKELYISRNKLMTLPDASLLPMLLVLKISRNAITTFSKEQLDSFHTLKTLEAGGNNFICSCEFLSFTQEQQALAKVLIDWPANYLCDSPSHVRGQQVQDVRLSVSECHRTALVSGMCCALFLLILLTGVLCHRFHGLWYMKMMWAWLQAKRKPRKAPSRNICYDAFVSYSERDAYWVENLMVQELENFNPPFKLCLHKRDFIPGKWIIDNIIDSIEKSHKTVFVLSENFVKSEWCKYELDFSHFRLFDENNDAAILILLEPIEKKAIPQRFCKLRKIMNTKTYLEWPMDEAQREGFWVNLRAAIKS

`CCCC[C@](C)(CO)Nc1nc(N)nc2cc(F)cnc12` [SELGANTOLIMOD]: the apparent permeability from apical to basolateral (Papp A→B) in data set [1] came out at 79 nm/s. The result in data set [2], in data set [3], in data set [4], in data set [7] and in data set [8] was inactive. Also, the Drug metabolism result in [5] is “Metabolite_Notdetected”. This compound also displayed a Cmax in [6] of 9.7 nM. The compound further gave a clearance in data set [9] of 6.2 L/h/kg. Further, the MEC in data set [10] stood at 5.2 µM. The compound further showed an area under the curve AUC(0-inf) in [11] of 4.7 nM·h.

One may read the Papp A→B as how fast a substance crosses the layer from the apical side. A word on the Cmax: it is the highest concentration seen after dosing. A word on the clearance: it is a measure of how efficiently the substance is removed, as volume per time. A word on the AUC(0-inf): it is total exposure, with the tail of the curve extrapolated.

These data come from ChEMBL document CHEMBL4725242, “Discovery of GS-9688 (Selgantolimod) as a Potent and Selective Oral Toll-Like Receptor 8 Agonist for the Treatment of Chronic Hepatitis B” (J Med Chem, 2020).
